Source: ChEMBL document CHEMBL1150387, “Development and experimental validation of a docking strategy for the generation of kinase-targeted libraries” (J Med Chem, 2008)

What was measured:
[1] = target: Tyrosine-protein kinase Fes/Fps (Homo sapiens) (UniProt P07332); assay: Inhibition of FES at 10 uM by HTRF assay relative to control
In short: (§1)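 HTRF kinase assay, one panel of kinases. Inhibitor stock 50 µM in 100% DMSO; tested at 10 µM. ATP and substrate at final levels near Km. Final buffer: 50 mM Hepes/NaOH pH 7.4, 40 µM Na3VO4, 0.005% Tween-20, 1 mM DTT, MnCl2 or MgCl2 at kinase-dependent levels. Started by adding ATP/substrate. Reaction run at room temperature, time varied by kinase. Detection mix in 50 mM Hepes pH 7.4, 0.1% BSA, 150 mM KF, incubated ≥1 h at room temperature. Activity expressed as % of uninhibited control; n=2.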

[2] = target: Protein kinase C alpha type (Homo sapiens) (UniProt P17252); assay: Inhibition of PKCalpha at 10 uM by HTRF assay relative to control; in short: as §1
[3] = Inhibition of AMPKalpha at 10 uM by HTRF assay relative to control; in short: as §1
[4] = target: Focal adhesion kinase 1 (Homo sapiens) (UniProt Q05397); assay: Inhibition of FAK at 10 uM by HTRF assay relative to control; in short: as §1
[5] = target: Cyclin-dependent kinase 2 (Homo sapiens) (UniProt P24941); assay: Inhibition of CDK2 at 10 uM by HTRF assay relative to control; in short: as §1
[6] = Inhibition of PKA at 10 uM by HTRF assay relative to control; in short: as §1
[7] = target: Platelet-derived growth factor receptor beta (Homo sapiens) (UniProt P09619); assay: Inhibition of PDGFRbeta at 10 uM by HTRF assay relative to control; in short: as §1
[8] = target: T1, Mitogen-activated protein kinase 12 (Homo sapiens) (UniProt P53778); assay: Inhibition of p38-gamma at 10 uM by HTRF assay relative to control; in short: as §1
T1 sequence (whole entry): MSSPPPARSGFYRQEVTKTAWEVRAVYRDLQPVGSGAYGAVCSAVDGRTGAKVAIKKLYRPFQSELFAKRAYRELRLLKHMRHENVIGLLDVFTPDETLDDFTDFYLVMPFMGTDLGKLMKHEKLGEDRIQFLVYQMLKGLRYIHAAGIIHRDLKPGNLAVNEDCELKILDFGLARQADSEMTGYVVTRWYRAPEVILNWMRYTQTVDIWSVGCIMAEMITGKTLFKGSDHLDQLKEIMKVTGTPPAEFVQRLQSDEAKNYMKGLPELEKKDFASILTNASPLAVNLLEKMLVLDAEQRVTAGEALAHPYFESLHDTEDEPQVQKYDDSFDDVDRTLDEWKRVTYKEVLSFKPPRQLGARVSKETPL

[9] = target: Protein kinase C gamma type (Homo sapiens) (UniProt P05129); assay: Inhibition of PKCgamma at 10 uM by HTRF assay relative to control; in short: as §1
[10] = target: Receptor-type tyrosine-protein kinase FLT3 (Homo sapiens) (UniProt P36888); assay: Inhibition of FLT3 at 10 uM by HTRF assay relative to control; in short: as §1
[11] = target: T2, Serine/threonine-protein kinase Chk1 (Homo sapiens) (UniProt O14757); assay: Inhibition of CHK1 at 10 uM by HTRF assay relative to control; in short: as §1
T2 sequence (whole entry): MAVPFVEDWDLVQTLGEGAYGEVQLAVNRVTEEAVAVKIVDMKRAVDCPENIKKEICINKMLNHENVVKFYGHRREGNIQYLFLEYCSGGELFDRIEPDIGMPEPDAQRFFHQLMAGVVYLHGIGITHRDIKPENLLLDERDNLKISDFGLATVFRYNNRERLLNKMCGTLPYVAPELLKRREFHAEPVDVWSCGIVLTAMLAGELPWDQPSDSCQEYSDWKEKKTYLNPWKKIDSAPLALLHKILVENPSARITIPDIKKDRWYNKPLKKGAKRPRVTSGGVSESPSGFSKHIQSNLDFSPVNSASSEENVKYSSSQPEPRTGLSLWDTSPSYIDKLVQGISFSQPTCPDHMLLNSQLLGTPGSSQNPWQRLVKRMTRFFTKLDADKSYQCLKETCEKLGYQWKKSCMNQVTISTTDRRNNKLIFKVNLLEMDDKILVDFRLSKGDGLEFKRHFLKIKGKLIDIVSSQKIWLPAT

[12] = target: Calcium/calmodulin-dependent protein kinase type II subunit alpha (Homo sapiens) (UniProt Q9UQM7); assay: Inhibition of CaMK2alpha at 10 uM by HTRF assay relative to control; in short: as §1
[13] = target: Proto-oncogene tyrosine-protein kinase Src (Homo sapiens) (UniProt P12931); assay: Inhibition of Src at 10 uM by HTRF assay relative to control; in short: as §1

Calcium/calmodulin-dependent protein kinase type II subunit alpha (Homo sapiens), sequence (Q9UQM7 whole entry): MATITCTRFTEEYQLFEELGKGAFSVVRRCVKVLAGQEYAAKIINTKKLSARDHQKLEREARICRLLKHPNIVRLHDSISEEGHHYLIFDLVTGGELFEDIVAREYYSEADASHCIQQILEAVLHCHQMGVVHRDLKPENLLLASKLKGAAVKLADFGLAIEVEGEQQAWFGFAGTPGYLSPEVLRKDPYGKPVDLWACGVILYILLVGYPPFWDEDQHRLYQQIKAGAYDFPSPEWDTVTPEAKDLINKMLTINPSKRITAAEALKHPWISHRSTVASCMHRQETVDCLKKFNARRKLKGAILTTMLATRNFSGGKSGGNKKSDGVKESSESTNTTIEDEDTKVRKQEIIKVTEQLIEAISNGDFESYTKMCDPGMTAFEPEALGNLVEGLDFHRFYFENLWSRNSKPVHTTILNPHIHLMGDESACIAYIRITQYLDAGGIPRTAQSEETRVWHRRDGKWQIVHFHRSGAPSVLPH
Platelet-derived growth factor receptor beta (Homo sapiens), sequence (P09619 whole entry): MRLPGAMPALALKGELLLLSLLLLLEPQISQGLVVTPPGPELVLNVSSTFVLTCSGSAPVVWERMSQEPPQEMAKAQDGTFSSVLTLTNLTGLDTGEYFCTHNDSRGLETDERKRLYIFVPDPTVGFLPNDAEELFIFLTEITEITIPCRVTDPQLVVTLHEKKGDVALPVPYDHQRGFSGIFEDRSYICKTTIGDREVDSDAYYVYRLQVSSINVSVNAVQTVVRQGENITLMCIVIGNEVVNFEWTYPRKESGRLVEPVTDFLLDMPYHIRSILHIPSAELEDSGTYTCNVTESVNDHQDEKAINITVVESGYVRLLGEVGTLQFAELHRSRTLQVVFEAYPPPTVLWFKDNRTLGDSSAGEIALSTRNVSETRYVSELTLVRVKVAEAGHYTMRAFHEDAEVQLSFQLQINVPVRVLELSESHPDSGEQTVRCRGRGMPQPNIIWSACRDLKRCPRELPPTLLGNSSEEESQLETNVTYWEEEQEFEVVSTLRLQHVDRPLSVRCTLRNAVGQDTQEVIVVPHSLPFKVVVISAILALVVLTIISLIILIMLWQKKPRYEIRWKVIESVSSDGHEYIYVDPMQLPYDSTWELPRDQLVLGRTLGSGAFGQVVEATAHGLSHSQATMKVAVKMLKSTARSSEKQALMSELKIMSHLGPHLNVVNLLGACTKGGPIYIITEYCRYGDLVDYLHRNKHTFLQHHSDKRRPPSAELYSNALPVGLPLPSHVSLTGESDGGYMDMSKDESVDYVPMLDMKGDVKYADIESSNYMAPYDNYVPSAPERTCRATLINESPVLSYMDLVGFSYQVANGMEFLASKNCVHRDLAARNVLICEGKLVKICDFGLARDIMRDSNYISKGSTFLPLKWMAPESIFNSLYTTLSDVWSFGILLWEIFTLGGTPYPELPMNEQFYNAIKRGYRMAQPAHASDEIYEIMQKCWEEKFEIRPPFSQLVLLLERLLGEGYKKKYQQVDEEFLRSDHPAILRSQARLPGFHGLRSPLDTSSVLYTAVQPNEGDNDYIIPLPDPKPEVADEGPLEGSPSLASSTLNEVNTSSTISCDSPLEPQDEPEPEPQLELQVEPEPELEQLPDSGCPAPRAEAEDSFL
Focal adhesion kinase 1 (Homo sapiens), sequence (Q05397 2-1052 limits assumed): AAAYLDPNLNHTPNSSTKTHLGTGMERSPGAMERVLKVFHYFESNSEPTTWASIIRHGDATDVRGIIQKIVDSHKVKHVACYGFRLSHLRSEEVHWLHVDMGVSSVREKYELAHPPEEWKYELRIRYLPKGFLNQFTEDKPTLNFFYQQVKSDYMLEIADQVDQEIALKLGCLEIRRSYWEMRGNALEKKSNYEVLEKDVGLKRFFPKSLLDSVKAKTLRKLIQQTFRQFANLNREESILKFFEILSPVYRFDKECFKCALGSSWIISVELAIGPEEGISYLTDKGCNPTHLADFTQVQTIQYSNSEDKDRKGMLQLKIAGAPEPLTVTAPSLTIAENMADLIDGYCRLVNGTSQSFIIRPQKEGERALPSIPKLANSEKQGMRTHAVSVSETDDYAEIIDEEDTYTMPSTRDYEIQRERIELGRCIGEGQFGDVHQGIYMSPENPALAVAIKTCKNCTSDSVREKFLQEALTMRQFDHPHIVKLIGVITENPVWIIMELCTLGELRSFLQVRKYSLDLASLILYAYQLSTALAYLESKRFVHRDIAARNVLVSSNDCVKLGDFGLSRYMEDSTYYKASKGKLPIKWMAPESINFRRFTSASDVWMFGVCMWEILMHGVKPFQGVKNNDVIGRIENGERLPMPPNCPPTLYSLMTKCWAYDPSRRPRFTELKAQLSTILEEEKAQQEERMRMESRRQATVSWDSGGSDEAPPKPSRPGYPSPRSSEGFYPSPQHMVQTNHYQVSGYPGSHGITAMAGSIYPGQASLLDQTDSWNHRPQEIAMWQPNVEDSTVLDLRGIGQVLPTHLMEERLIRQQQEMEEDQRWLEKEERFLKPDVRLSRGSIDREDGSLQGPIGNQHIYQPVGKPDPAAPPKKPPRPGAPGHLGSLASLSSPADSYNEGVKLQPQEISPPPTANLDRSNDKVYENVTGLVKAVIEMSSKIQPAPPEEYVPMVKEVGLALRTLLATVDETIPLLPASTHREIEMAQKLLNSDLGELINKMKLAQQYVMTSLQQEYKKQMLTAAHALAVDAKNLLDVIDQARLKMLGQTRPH
Receptor-type tyrosine-protein kinase FLT3 (Homo sapiens), sequence (P36888 whole entry): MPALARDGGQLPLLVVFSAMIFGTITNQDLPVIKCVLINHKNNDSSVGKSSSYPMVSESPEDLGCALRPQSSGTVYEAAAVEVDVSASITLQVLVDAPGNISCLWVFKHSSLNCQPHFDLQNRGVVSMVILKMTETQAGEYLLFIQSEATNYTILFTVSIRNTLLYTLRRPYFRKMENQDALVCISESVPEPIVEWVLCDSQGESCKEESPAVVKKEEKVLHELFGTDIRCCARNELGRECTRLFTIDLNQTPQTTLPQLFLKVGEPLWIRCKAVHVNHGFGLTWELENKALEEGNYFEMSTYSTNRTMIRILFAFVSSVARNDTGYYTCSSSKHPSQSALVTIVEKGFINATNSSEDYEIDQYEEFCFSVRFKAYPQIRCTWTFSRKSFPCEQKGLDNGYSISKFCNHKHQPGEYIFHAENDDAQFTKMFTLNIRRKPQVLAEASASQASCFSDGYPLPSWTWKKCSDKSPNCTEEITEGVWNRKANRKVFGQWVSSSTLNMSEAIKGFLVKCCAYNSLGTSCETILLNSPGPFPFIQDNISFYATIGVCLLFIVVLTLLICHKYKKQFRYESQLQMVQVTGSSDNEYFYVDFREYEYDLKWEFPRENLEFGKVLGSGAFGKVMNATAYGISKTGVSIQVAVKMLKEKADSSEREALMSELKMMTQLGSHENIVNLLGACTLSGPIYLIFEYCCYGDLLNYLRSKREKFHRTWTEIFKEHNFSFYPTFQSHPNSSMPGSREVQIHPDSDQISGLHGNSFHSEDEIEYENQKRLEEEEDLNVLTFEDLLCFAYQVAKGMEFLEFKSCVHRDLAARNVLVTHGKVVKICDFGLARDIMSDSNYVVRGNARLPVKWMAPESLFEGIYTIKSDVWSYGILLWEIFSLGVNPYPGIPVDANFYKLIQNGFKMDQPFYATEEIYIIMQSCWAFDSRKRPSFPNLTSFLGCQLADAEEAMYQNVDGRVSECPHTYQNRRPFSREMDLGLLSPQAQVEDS

Row | SMILES | inhibition [1] | inhibition [2] | inhibition [3] | inhibition [4] | inhibition [5] | inhibition [6] | inhibition [7] | inhibition [8] | inhibition [9] | inhibition [10] | inhibition [11] | inhibition [12] | inhibition [13]
1 | Cc1ccc(CN2CCN(c3nccc(C(C#N)c4ccccn4)n3)CC2)cc1 (stereo unspecified) | 3% | 0% | 7% | 3% | 7% | 0% | 14% | 0% | 4% | 0% | 8% | 0% | 4%
2 | Nc1nc(Nc2ccc(C(=O)NCCc3ccncc3)cc2)cc(N2CCOCC2)n1 | 9% | 0% | 0% | 3% | 2% | 3% | 13% | 3% | 0% | 0% | 2% | 0% | 3%
3 | CN(C)c1ccc(C(=O)N2CCN(c3ncnc4c3CN(Cc3ccccc3)CC4)CC2)c2ccccc12 | 2% | 0% | 0% | 0% | 5% | 0% | 4% | 0% | 4% | 0% | 4% | 0% | 0%
4 | COC[C@@H]1CCCN1C(=O)C1CCCN1c1cc(Nc2cccc(Br)c2)ncn1 (stereo partly specified) | 5% | 0% | 0% | 5% | 4% | 8% | 6% | 0% | 5% | 0% | 2% | 0% | 3%
5 | Cc1cccc(Nc2nccc3c2CN(C(=O)c2cc(C)n(C)c2C)CC3)c1 | 2% | 1% | 1% | 1% | 8% | 0% | 5% | 1% | 4% | 0% | 3% | 0% | 0%
6 | CN(C)CC(C)(C)CNC(=O)[C@@H]1CCCN1c1nccc(Nc2ccccc2)n1 | 20% | 0% | 10% | 4% | 9% | 0% | 5% | 2% | 2% | 0% | 6% | 0% | 0%
7 | COc1ccc(-c2noc(CN3CCN(c4cc(Nc5cccc(O)c5)ncn4)CC3)n2)cc1 | 7% | 0% | 4% | 3% | 6% | 0% | 6% | 0% | 5% | 0% | 2% | 0% | 3%
8 | Nc1nc(N2CCOCC2)cc(N2CCC(C(=O)NCc3cccs3)CC2)n1 | 9% | 0% | 5% | 3% | 14% | 0% | 8% | 0% | 0% | 0% | 1% | 0% | 3%
9 | CN(C)CC(C)(C)CNC(=O)C1CCN(c2cc(N3CCOCC3)nc(N)n2)CC1 | 3% | 0% | 11% | 3% | 8% | 0% | 6% | 2% | 3% | 0% | 8% | 0% | 10%
10 | Cc1cccc(Oc2ccnc(N3CCN(CC(=O)Nc4cccc5c4CCCC5)CC3)n2)c1 | 23% | 3% | 0% | 0% | 4% | 5% | 6% | 0% | 5% | 0% | 5% | 0% | 5%

Results, then the compound that gave them:

Row | inhibition [1] | inhibition [2] | inhibition [3] | inhibition [4] | inhibition [5] | inhibition [6] | inhibition [7] | inhibition [8] | inhibition [9] | inhibition [10] | inhibition [11] | inhibition [12] | inhibition [13] | SMILES
11 | 5% | 0% | 9% | 0% | 2% | 0% | 8% | 2% | 3% | 0% | 2% | 0% | 9% | O=C(NC1Cc2ccccc2C1)c1cccc(Nc2ccnc(N3CCN(c4ccccc4)CC3)n2)c1
12 | 7% | 0% | 0% | 1% | 6% | 2% | 9% | 2% | 3% | 0% | 0% | 0% | 2% | Cc1cccc(N(C)c2cc(Nc3cccc(C(=O)N(CC(C)C)CC(C)C)c3)ncn2)c1
13 | 4% | 0% | 0% | 9% | 1% | 0% | 13% | 0% | 10% | 21% | 1% | 0% | 4% | Cc1cccc(N(C)c2cc(Nc3cccc(C(=O)NCc4ccc(N(C)C)cc4)c3)ncn2)c1
14 | 10% | 3% | 8% | 17% | 1% | 0% | 24% | 0% | 0% | 54% | 6% | 0% | 8% | Cc1cccc(Nc2nccc(Nc3cccc(C(=O)NCc4ccc(N(C)C)cc4)c3)n2)c1
15 | 7% | 0% | 13% | 11% | 1% | 0% | 3% | 3% | 1% | 0% | 9% | 0% | 6% | COc1cccc(Nc2cc(Nc3cccc(C(=O)N(C)CCc4ccccn4)c3)nc(N)n2)c1
16 | 7% | 0% | 1% | 8% | 4% | 0% | 5% | 1% | 5% | 0% | 2% | 0% | 3% | Cc1cccc(N(C)c2cc(Nc3cccc(C(=O)N4CCCC5CCCCC54)c3)ncn2)c1 (stereo unspecified)
17 | 15% | 5% | 0% | 6% | 21% | 0% | 23% | 1% | 6% | 0% | 6% | 0% | 15% | Cc1cccc(N(C)c2cc(Nc3cccc(C(=O)N(C)CCc4ccccn4)c3)ncn2)c1
18 | 0% | 0% | 0% | 1% | 17% | 6% | 0% | 6% | 5% | 0% | 0% | 0% | 0% | Nc1nc(Nc2ccccc2)cc(N2CCC(C(=O)NCCc3ccccn3)CC2)n1
19 | 22% | 7% | 5% | 15% | 12% | 0% | 37% | 2% | 2% | 15% | 0% | 0% | 24% | Cc1cccc(N(C)c2cc(Nc3cccc(C(=O)NCCCn4ccnc4)c3)ncn2)c1
20 | 51% | 5% | 16% | 78% | 12% | 1% | 91% | 1% | 27% | 98% | 0% | 0% | 69% | CN(CCc1ccccn1)C(=O)c1cccc(Nc2nccc(Nc3ccc4ncsc4c3)n2)c1
21 | 18% | 0% | 49% | 15% | 8% | 2% | 30% | 5% | 14% | 0% | 4% | 0% | 13% | O=C(COc1ccccc1)N1CCN(c2nccc(Nc3ccc4ncsc4c3)n2)CC1
22 | 18% | 0% | 54% | 67% | 0% | 16% | 85% | 5% | 28% | 98% | 6% | 0% | 11% | O=C(NCc1cccnc1)c1cccc(-c2ccc(Nc3ccc4ncsc4c3)nn2)c1
